Measured values: PMC5063151 (Chemmedchem, 2015)

Tests used:
VEGF11−109 (VEGF) = experiment: STD and WaterLOGSY ligand-observed NMR binding experiments; conditions: STD, 1 mM baicalin, 10 μM VEGF, 298 K
Outline: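 Ligand‑observed STD and WaterLOGSY were run with 10 μM VEGF and 0.5 or 1 mM test compound in 25 mM sodium phosphate pH 7.0, 50 mM NaCl, […], at 37, 25 or 5 °C on 600/500 MHz spectrometers. On‑resonance saturation targeted the aliphatic protein region (STD) or the water signal (WaterLOGSY). Binding was judged from ligand STD/WaterLOGSY signals.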

[1] = system: VEGF (v107 / receptor binding site); experiment: STD competition assay with peptide v107; conditions: 1 mM baicalin, 10 μM VEGF, 298 K, 50 and 100 μM v107
[2] = target: T1, methyl‐13C‐Met‐labeled VEGF (Homo sapiens, UniProt P15692); experiment: Protein-observed CSP with methyl‐13C‐Met‐labeled VEGF; type: binding
T1 sequence (P15692 217-315): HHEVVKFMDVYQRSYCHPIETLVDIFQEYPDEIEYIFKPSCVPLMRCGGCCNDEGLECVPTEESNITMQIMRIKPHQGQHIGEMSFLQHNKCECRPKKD
Outline: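 Methyl‑13C‑Met‑labeled VEGF at 30 μM in 25 mM sodium phosphate pH 7.0, 50 mM NaCl, 10% D2O, usually at 45 °C. 1H–13C HSQC used 256×96 points with 8 scans per increment. 13C‑decoupled‑13C‑filtered 1D 1H spectra used 2048 points and 128 scans. KD came from ligand‑titration chemical shift perturbations.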

O=C(O)[C@H]1O[C@@H](Oc2cc3oc(-c4ccccc4)cc(=O)c3c(O)c2O)[C@H](O)[C@@H](O)[C@@H]1O [baicalin]
Binding of isolated compound to VEGF (VEGF11−109 (VEGF)): able to bind VEGF | STD competition with v107 (reduction of ligand STD signals) [1]: baicalin and v107 compete for the same binding site

O=c1c(O[C@@H]2O[C@H](CO)[C@@H](O)[C@H](O)[C@H]2O)c(-c2ccc(O)c(O)c2)oc2cc(O)cc(O)c12 [quercetin‐3‐β‐glucoside]
Methionine perturbations on 13C‐filtered‐13C‐decoupled 1H NMR spectra of VEGF ([2]; baicalin‐related flavonoids of Figure 7 a): induced methionine perturbations

&D‐Pro‐Trp‐Glu‐D‐Pro‐Trp‐Glu& (head to tail)
VEGF binding affinity from titration experiments ([2]; CSP titration, methyl‐13C‐Met‐labeled VEGF): low‐millimolar range
